Experimental data as given in ChEMBL document CHEMBL1123499, “Synthesis, saludiuretic, and antihypertensive activity of 6,7-disubstituted 1(2H)- and 3,4-dihydro-1(2H)-phthalazinones” (1986).

Assays:
[1] = species: Rattus norvegicus; experiment: Saluretic activity in rats after 0-24 hours, as chloride ion concentration in urine; type: functional
How it was run: (§1)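 Male Sabra rats (170-200 g), fasted 18 h, dosed orally 50 mg/kg in saline at 25 mL/kg, eight per compound, two per metabolic cage, no food or water. Urine collected 5 and 24 h after dosing and centrifuged. Chloride titrated with Hg(NO3)2/diphenylcarbazone after HNO3 acidification; Na+ and K+ by atomic absorption.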

[2] = species: Rattus norvegicus; experiment: Saluretic activity in rats after 5-24 hours, as ratio of Na+/K+ ion concentration in urine; type: functional; how it was run: as §1
[3] = species: Rattus norvegicus; experiment: Saluretic activity in rats after 0-5 hours, as ratio of Na+/K+ ion concentration in urine; type: functional; how it was run: as §1
[4] = species: Rattus norvegicus; experiment: Saluretic activity in rats after 0-24 hours, as potassium ion concentration in urine; type: functional; how it was run: as §1
[5] = species: Rattus norvegicus; experiment: Saluretic activity in rats after 5-24 hours, as potassium ion concentration in urine; type: functional; how it was run: as §1
[6] = species: Rattus norvegicus; experiment: Saluretic activity in rats after 0-24 hours, as ratio of Na+/K+ ion concentration in urine; type: functional; how it was run: as §1
[7] = species: Rattus norvegicus; experiment: Saluretic activity in rats after 5-24 hours, as chloride ion concentration in urine; type: functional; how it was run: as §1
[8] = species: Rattus norvegicus; experiment: Diuretic activity in rats at time intervals of 0-24 hours; type: functional, Urine
How it was run: (§2)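 Male Sabra rats (170-200 g), starved 18 h, given 50 mg/kg by stomach tube in saline (25 mL/kg load), eight per compound, saline and furosemide controls run alongside. Held two per metabolic cage at 22 °C without food or water. Urine volume measured at 5 and 24 h collections.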

[9] = species: Rattus norvegicus; experiment: Saluretic activity in rats after 0-5 hours, as sodium ion concentration in urine; type: functional; how it was run: as §1
[10] = species: Rattus norvegicus; experiment: Saluretic activity in rats after 0-5 hours, as potassium ion concentration in urine; type: functional; how it was run: as §1
[11] = species: Rattus norvegicus; experiment: Saluretic activity in rats after 5-24 hours, as sodium ion concentration in urine; type: functional; how it was run: as §1
[12] = species: Rattus norvegicus; experiment: Saluretic activity in rats after 0-5 hours, as chloride ion concentration in urine; type: functional; how it was run: as §1
[13] = species: Rattus norvegicus; experiment: Diuretic activity in rats at time intervals of 5-24 hours; type: functional, Urine; how it was run: as §2
[14] = species: Rattus norvegicus; experiment: Saluretic activity in rats after 0-24 hours, as sodium ion concentration in urine; type: functional; how it was run: as §1
[15] = species: Rattus norvegicus; experiment: Diuretic activity in rats at time intervals of 0-5 hours; type: functional, Urine; how it was run: as §2
[16] = species: Rattus norvegicus; experiment: Compound was tested for antihypertensive activity in rat after 4 hr postdose; type: functional
How it was run: (§3)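 DOCA/saline hypertensive Sprague-Dawley rats (250-350 g), six per group, given 10 mg/kg doca s.c. daily with saline until systolic BP reached 170 mmHg (usually 3-4 weeks). Oral 25 mg/kg in 5 mL/kg 1% methylcellulose. Systolic BP by tail-cuff before and 1, 4, 24 h after; drop reported as mean ± SD.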

[17] = species: Rattus norvegicus; experiment: Compound was tested for antihypertensive activity in rat after 24 hr postdose; type: functional; how it was run: as §3
[18] = species: Rattus norvegicus; experiment: Compound was tested for antihypertensive activity in rat after 1 hr postdose; type: functional; how it was run: as §3

Row | SMILES | Saluretic activity [1] | Ratio [2] | Ratio [3] | Saluretic activity [4] | Saluretic activity [5] | Ratio [6] | Saluretic activity [7] | Diuretic activity [8] | Saluretic activity [9] | Saluretic activity [10] | Saluretic activity [11] | Saluretic activity [12] | Diuretic activity [13] | Saluretic activity [14] | Diuretic activity [15] | Decrease in blood pressure [16] | Decrease in blood pressure [17] | Decrease in blood pressure [18]
1 | NS(=O)(=O)c1cc2cnnc(O)c2cc1Cl | 9.12 m equiv kg-1 | 1.35 | 2.44 | 5.7 m equiv kg-1 | 3.19 m equiv kg-1 | 1.83 | 5.02 m equiv kg-1 | 8.8 mL | 6.14 m equiv kg-1 | 2.51 m equiv kg-1 | 4.3 m equiv kg-1 | 4.1 m equiv kg-1 | 3.2 mL | 10.44 m equiv kg-1 | 5.6 mL |  |  | 
2 | NS(=O)(=O)c1cc2c(cc1Cl)CNNC2=O | 12.48 m equiv kg-1 | 1.27 | 3 | 5.63 m equiv kg-1 | 3.45 m equiv kg-1 | 1.94 | 4.16 m equiv kg-1 | 12.7 mL | 6.55 m equiv kg-1 | 2.18 m equiv kg-1 | 4.36 m equiv kg-1 | 8.32 m equiv kg-1 | 6.2 mL | 10.91 m equiv kg-1 | 6.5 mL | 31 mmHg | 27 mmHg | 24.7 mmHg
3 | NS(=O)(=O)c1cc2c(cc1Cl)CNN(Cc1ccccc1)C2=O | 13.69 m equiv kg-1 | 1.36 | 2.65 | 6.79 m equiv kg-1 | 4.18 m equiv kg-1 | 1.86 | 5 m equiv kg-1 | 13.2 mL | 6.9 m equiv kg-1 | 2.61 m equiv kg-1 | 5.7 m equiv kg-1 | 8.69 m equiv kg-1 | 6.6 mL | 12.6 m equiv kg-1 | 6.6 mL |  |  | 
4 | NS(=O)(=O)c1cc2c(=O)n(-c3cccc(C(F)(F)F)c3)ncc2cc1Cl |  | 1.33 | 1.72 | 4.31 m equiv kg-1 | 3.04 m equiv kg-1 | 1.45 |  | 6.6 mL | 2.18 m equiv kg-1 | 1.27 m equiv kg-1 |  |  | 4.4 mL | 6.25 m equiv kg-1 | 2.2 mL |  |  | 
5 | CN1NCc2cc(S(N)(=O)=O)c(Cl)cc2C1=O | 8.05 m equiv kg-1 | 1.64 | 1.78 | 4.35 m equiv kg-1 | 3 m equiv kg-1 | 1.69 | 5.29 m equiv kg-1 | 6.1 mL | 2.41 m equiv kg-1 | 1.35 m equiv kg-1 | 4.94 m equiv kg-1 | 2.76 m equiv kg-1 | 3.4 mL | 7.35 m equiv kg-1 | 2.7 mL |  |  | 
6 | NS(=O)(=O)c1cc2c(cc1Cl)C(=O)N(Cc1ccccc1)NC2 | 10.53 m equiv kg-1 | 1.67 | 2.1 | 5.21 m equiv kg-1 | 3.29 m equiv kg-1 | 1.83 | 5.39 m equiv kg-1 | 7.6 mL | 4.01 m equiv kg-1 | 1.92 m equiv kg-1 | 5.5 m equiv kg-1 | 5.14 m equiv kg-1 | 3.6 mL | 9.51 m equiv kg-1 | 4 mL |  |  | 
7 | NS(=O)(=O)c1cc2c(=O)n(Cc3ccco3)ncc2cc1Cl | 5.26 m equiv kg-1 | 1.11 | 2.83 | 3.74 m equiv kg-1 | 2.16 m equiv kg-1 | 1.63 | 1.46 m equiv kg-1 | 2.8 mL | 3.68 m equiv kg-1 | 1.58 m equiv kg-1 | 2.4 m equiv kg-1 | 3.8 m equiv kg-1 | 1 mL | 6.08 m equiv kg-1 | 1.8 mL |  |  | 
8 | NS(=O)(=O)c1cc2c(O)nncc2cc1Sc1ccccc1 | 8.44 m equiv kg-1 | 1.17 | 2 | 5.7 m equiv kg-1 | 4.25 m equiv kg-1 | 1.38 | 4.47 m equiv kg-1 | 7.6 mL | 2.9 m equiv kg-1 | 1.45 m equiv kg-1 | 4.97 m equiv kg-1 | 3.97 m equiv kg-1 | 4.7 mL | 7.87 m equiv kg-1 | 2.9 mL |  |  | 
9 | NS(=O)(=O)c1cc2c(cc1Cl)C(=O)N(c1cccc(C(F)(F)F)c1)NC2 | 8.73 m equiv kg-1 | 1.46 | 1.82 | 4.53 m equiv kg-1 | 3.84 m equiv kg-1 | 1.51 | 6.66 m equiv kg-1 | 6.1 mL | 1.26 m equiv kg-1 | 0.69 m equiv kg-1 | 5.6 m equiv kg-1 | 2.07 m equiv kg-1 | 4.5 mL | 6.86 m equiv kg-1 | 1.6 mL |  |  | 
10 | Cn1ncc2cc(S(N)(=O)=O)c(Sc3ccccc3)cc2c1=O | 8.31 m equiv kg-1 | 1.92 | 1.7 | 4.62 m equiv kg-1 | 3.42 m equiv kg-1 | 1.86 | 5.98 m equiv kg-1 | 5.9 mL | 2.05 m equiv kg-1 | 1.2 m equiv kg-1 | 6.55 m equiv kg-1 | 2.33 m equiv kg-1 | 3.8 mL | 8.6 m equiv kg-1 | 2.1 mL |  |  | 
11 | NS(=O)(=O)c1cc2c(cc1Cl)CNN(c1cccc(C(F)(F)F)c1)C2=O | 12.6 m equiv kg-1 | 1.43 | 3.1 | 5.41 m equiv kg-1 | 3.42 m equiv kg-1 | 2.05 | 4.69 m equiv kg-1 | 11.6 mL | 6.17 m equiv kg-1 | 1.99 m equiv kg-1 | 4.9 m equiv kg-1 | 7.91 m equiv kg-1 | 6.7 mL | 11.07 m equiv kg-1 | 4.9 mL |  |  | 
12 | NS(=O)(=O)c1cc2cnn(-c3cccc(C(F)(F)F)c3)c(=O)c2cc1Cl |  | 1.41 | 1.66 | 5.16 m equiv kg-1 | 4.67 m equiv kg-1 | 1.44 |  | 4.9 mL | 0.82 m equiv kg-1 | 0.49 m equiv kg-1 |  |  | 4 mL | 7.41 m equiv kg-1 | 0.9 mL | 54 mmHg | 27.7 mmHg | 35.6 mmHg
13 | NS(=O)(=O)c1cc2c(cc1Cl)N=CNS2(=O)=O [CHLOROTHIAZIDE] | 13.55 m equiv kg-1 | 1.21 | 2.06 | 7.89 m equiv kg-1 | 4.14 m equiv kg-1 | 1.62 | 4.75 m equiv kg-1 | 11.9 mL | 7.74 m equiv kg-1 | 3.75 m equiv kg-1 | 5.03 m equiv kg-1 | 8.8 m equiv kg-1 | 4.7 mL | 12.77 m equiv kg-1 | 7.2 mL |  |  | 
14 | NNc1nncc2ccccc12 [HYDRALAZINE] |  |  |  |  |  |  |  |  |  |  |  |  |  |  |  | 75.1 mmHg | 35.3 mmHg | 72.4 mmHg
15 | NS(=O)(=O)c1cc2c(cc1Cl)NCNS2(=O)=O [HYDROCHLOROTHIAZIDE] |  |  |  |  |  |  |  |  |  |  |  |  |  |  |  | 36.7 mmHg | 18 mmHg | 28.6 mmHg
